Results: the array DNA melting data of Ke et al. (doi:10.1101/2024.01.08.574731)

Experiments:
[1] = folding enthalpy; higher = less favourable; fluorescence melt of hairpins on a sequencing array, two-state fit; settings: sodium 0.088 M
Method in brief: (§1)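 Two-state fits, bootstrapped, provided melting temperature and folding enthalpy from Cy3 fluorescence normalised to pre-quench Cy3 and to control constructs. Library hairpins with annealed Cy3 and quencher oligos were imaged on a sequenced MiSeq flow cell in 50 mM Na-HEPES pH 8.0, 25 mM NaCl, at 2.5 °C intervals up to 60 °C. Four replicates were combined with inverse-variance weighting. A 9.35 °C upward shift was applied to fitted temperatures to match UV melts.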

[2] = melting temperature; fluorescence melt of hairpins on a sequencing array, two-state fit, raised by 9.35 °C to match UV melts; settings: sodium 0.088 M
Method in brief: as §1

Sequence	folding enthalpy [1]	Tm [2]
GACAAGCGAAAGCTGGTC (((.(((....))).)))	-32.4 kcal/mol	56.4 °C
GCTTACGAAAGTAGAAGC ((((((....)))..)))	-24.3 kcal/mol	38.2 °C
GATCAGATTTCTGATC ((((((....))))))	-41 kcal/mol	52.9 °C
GAGTGCGGAAACGCACCC (.(((((....))))).)	-8.77 kcal/mol	45.8 °C
GATCTAATCTTAGATC ((((((....))))))	-35.3 kcal/mol	43.6 °C
GCTAGCCCGAAAGGGAGC (((..(((....))))))	-14.3 kcal/mol	37.8 °C
GGACCCCGAAAGGGTCC (((.(((....))))))	-30.2 kcal/mol	68 °C
GGGAGTGGAAACGCTTCC ((.((.(....).)).))	-20.7 kcal/mol	39 °C
GCTATCCGAAAGGAAGC (((.(((....))))))	-23.2 kcal/mol	46 °C
GCTGTAGGAAACTATAGC (((.(((....))).)))	-28.3 kcal/mol	43.7 °C
GATCACTGCTGTGATC ((((((....))))))	-38.2 kcal/mol	57.1 °C
GATCAACGAATTGATC ((((((....))))))	-25.8 kcal/mol	38.5 °C
GCTGTACGAAAGTAGAGC (((.(((....))).)))	-35.3 kcal/mol	51.7 °C
GATCTCGGAAACGAGGTC ((.((((....)))).))	-50.8 kcal/mol	50.2 °C
GGCGACGAAAGTCCAGCC ((((((....)))..)))	-27.1 kcal/mol	51.1 °C
GCTGGCGAAAGCCATAGC ((((((....)))..)))	-16.2 kcal/mol	52.3 °C
GAGTGGCCGAAAGGCCTC (((..(((....))))))	-6.93 kcal/mol	38.3 °C
GAGGATCCGAAAGGACTC (((..(((....))))))	-13.3 kcal/mol	30.6 °C
GGCATGGGAAACCGTGTC (.((.((....)).)).)	-33.7 kcal/mol	43.3 °C
GCTACCGAAAGGTGTAGC ((((((....)))..)))	-21.7 kcal/mol	47.1 °C
GGTGCACGAAAGTGACC (((.(((....))))))	-17.4 kcal/mol	49 °C
GCGTCGCGAAAGCTAGGC ((.(.((....)).).))	-20.9 kcal/mol	36.8 °C
GGCCGCTCGAAAGAGGCC (((..(((....))))))	-48.5 kcal/mol	56.5 °C

Sequence	folding enthalpy [1]	Tm [2]
GGGAAGGGAAACCTTCCC (((((((....)))))))	-35.5 kcal/mol	65.4 °C
GCTGTGGGAAACCACAAC (.(((((....))))).)	-15.8 kcal/mol	39.2 °C
GTTCGGGGAAACCTGGAC ((.(.((....)).).))	-20.2 kcal/mol	36.8 °C
GCTATCGAAAGATAAAGC ((((((....)))..)))	-23.9 kcal/mol	33.6 °C
GATCCCTGAGGGGATC ((((((....))))))	-39.4 kcal/mol	63 °C
GAATTAGGAAACCAATTC (((((.(....).)))))	-10.8 kcal/mol	27.7 °C
GATCTAGGGATAGATC ((((((....))))))	-30.8 kcal/mol	42.3 °C
GTGTGGAAACACAC (((((....)))))	-25.8 kcal/mol	60.6 °C
GTATATGGAAACATATAC (((((((....)))))))	-42 kcal/mol	47.9 °C
GAACGACGAAAGTCTTTC (((.(((....))).)))	-24.4 kcal/mol	39.3 °C
GTTAACGAAAGTTAAAC ((((((....))).)))	-16.7 kcal/mol	36 °C
CGGTAGAAATACCG (((((....)))))	-28.2 kcal/mol	48.6 °C
GCGGCAACGAAAGTTCGC (((..(((....))))))	-21.3 kcal/mol	45.1 °C
GGGGTCGGAAACGATCCC (((.(((....))).)))	-48.4 kcal/mol	59.7 °C
GATCAGGGAAACCTGATC (((((((....)))))))	-41.8 kcal/mol	59 °C
GGATTCCGAAAGGATTCC (((.(((....))).)))	-35.8 kcal/mol	49.7 °C
GATCCCACTGGGATC ((((((...))))))	-34.8 kcal/mol	60.9 °C
GCGACTCTTCGC ((((....))))	-23 kcal/mol	50.6 °C
GTCTGTGGAAACATGGAC (((..((....))..)))	-26.8 kcal/mol	37.3 °C
GCTACCGGAAACGATAGC ((((.((....)).))))	-31.6 kcal/mol	43.7 °C
GATCCAGTTATGGATC ((((((....))))))	-46.4 kcal/mol	58.4 °C
GCCGTCGAAAGACCTGGC ((((((....)))..)))	-19.8 kcal/mol	44.7 °C
GCCATGCGAAAGCCAGGC (((..((....))..)))	-21 kcal/mol	55.4 °C

Sequence	folding enthalpy [1]	Tm [2]
GTGGGCGAAAGCCTACAC ((((((....)))..)))	-11.9 kcal/mol	55.1 °C
GCCTCTCGAAAGAGGGGC (((.(((....))).)))	-34.1 kcal/mol	63.2 °C
GACGGGCCGAAAGGCGTC (((..(((....))))))	-15 kcal/mol	48.8 °C
GGTTTAGCGAAAGCTACC (((..(((....))))))	-12.1 kcal/mol	32 °C
GGGAATCGAAAGATCCCC (((.(((....))).)))	-24.9 kcal/mol	51.5 °C
GACCGCGAAAGCGGAGTC ((((((....)))..)))	-7.63 kcal/mol	40.6 °C
GCGACAGCGAAAGCTCGC (((..(((....))))))	-14.6 kcal/mol	46.7 °C
GCATCCCGAAAGGGTTGC (((.(((....))).)))	-30.1 kcal/mol	60.1 °C
GCTGTGCGAAAGCGCGGC ((.(.((....)).).))	-25.3 kcal/mol	66.6 °C
GCTAACACGAAAGTGAGC (((..(((....))))))	-20.2 kcal/mol	39.4 °C
CCATGGAAACATGG (((((....)))))	-23.2 kcal/mol	49.6 °C
GCGGAGCGAAAGCTCGGC ((.((((....)))).))	-17.8 kcal/mol	65.1 °C
GCTGAGCGAAAGCTGGGC ((..(((....)))..))	-19.8 kcal/mol	50.3 °C
GCCTAGCGAAAGCCCGGC (((..((....))..)))	-17.4 kcal/mol	42.7 °C
TGAAGGAAACTTCA (((((....)))))	-13.9 kcal/mol	31.8 °C
GGGACCGGAAACGGTCTC (.(((((....))))).)	-13.2 kcal/mol	59.2 °C
GTGACCGCGAAAGCGCAC (((..(((....))))))	-8.65 kcal/mol	40.3 °C
GGTGTCGGAAACGACGTC (..((((....))))..)	-12.3 kcal/mol	36.8 °C
GCTGCTGGAAACGGCAGC (((((.(....).)))))	-44.6 kcal/mol	63.1 °C
GATCTCGAAGGAGATC ((((((....))))))	-32.9 kcal/mol	55.1 °C
GTCACCGCGAAAGCGGAC (((..(((....))))))	-5.92 kcal/mol	26.5 °C
GATCTTGCGAAAGATC ((((((....))))))	-46.2 kcal/mol	50.6 °C
GACCGCCCGAAAGGGGTC (((..(((....))))))	-15.4 kcal/mol	42.3 °C

Sequence	folding enthalpy [1]	Tm [2]
GCTTGAGGAAACTCGAGC (((.(((....))).)))	-41.5 kcal/mol	51.5 °C
CGCCCCGGAAACGGTGCG (((.(((....))).)))	-49.4 kcal/mol	53.9 °C
CATAGGAAACTATG (((((....)))))	-14.3 kcal/mol	38.4 °C
CGCCAACGGAAACGTGCG (((..(((....))))))	-26 kcal/mol	45.5 °C
GTCAATGAAAATTGAC ((((((....))))))	-31.7 kcal/mol	50.8 °C
GATCATCAGCATGATC ((((((....))))))	-22.3 kcal/mol	45 °C
GCGAGTCCGAAAGGACGC (((..(((....))))))	-9.26 kcal/mol	53 °C
GCAACCGGAAACGATTGC ((((.((....)).))))	-31.5 kcal/mol	47.4 °C
GTAGGACGAAAGTCATAC (((.(((....))).)))	-28.1 kcal/mol	52.5 °C
GAATGACGAAAGTCCTTC (((.(((....))).)))	-26.7 kcal/mol	38.5 °C
CTGGGGAAACCCAG (((((....)))))	-25.4 kcal/mol	53.5 °C
GCTATTGGAAACAATAGC (((((((....)))))))	-47.7 kcal/mol	56 °C
GATCGGGTATCCGATC ((((((....))))))	-37.6 kcal/mol	65.4 °C
GATCTTCCTAAGATC ((((((...))))))	-31.6 kcal/mol	45.7 °C
GAAGACGAAAGTCTATTC ((((((....)))..)))	-11.4 kcal/mol	30.5 °C
GGGGGGGGAAACCCTCCC (((.(((....))).)))	-31.3 kcal/mol	59.4 °C
GCGGTAGGCCGC ((((....))))	-17.4 kcal/mol	63.7 °C
GGTTATGGAAACATGACC (((.(((....))).)))	-33.2 kcal/mol	45.4 °C
GCTCATGGAAACATAAGC (((.(((....))).)))	-18.2 kcal/mol	32 °C
GTATGCGAAAGCATGTAC ((((((....)))..)))	-10.6 kcal/mol	38 °C
GCTACCGAAAGGTGAGC ((((((....))).)))	-23.3 kcal/mol	51 °C
GATCATACGGATGATC ((((((....))))))	-39.6 kcal/mol	47.1 °C
GAAATCCGAAAGGAGTTC (((.(((....))).)))	-31.9 kcal/mol	49.4 °C
